# Source: PubChem BioAssay (Sanford-Burnham Center for Chemical Genomics)
# In the library only some 0.79% were active in any assay of this set; here they are far more common.
# mIAP block: blocks mouse intestinal alkaline phosphatase. purified mouse IAP, CDP-Star luminescence, 30 min. inhibition, % at 10 µM. 0.2% of 330,000 active. AID 2806;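 active means inhibition of at least 40% at 10 µM in the primary screen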
# hIAP block: human IAP inhibition | P09923 | purified IAP, CDP-Star luminescence, 30 min | inhibition, % at 10 µM | 0.12% of 330,000 active;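 active means inhibition reaching a set limit with compound at 10 µM in the primary screen, cut at about 35% in these data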
# Target sequence (P09923 whole entry, looked up): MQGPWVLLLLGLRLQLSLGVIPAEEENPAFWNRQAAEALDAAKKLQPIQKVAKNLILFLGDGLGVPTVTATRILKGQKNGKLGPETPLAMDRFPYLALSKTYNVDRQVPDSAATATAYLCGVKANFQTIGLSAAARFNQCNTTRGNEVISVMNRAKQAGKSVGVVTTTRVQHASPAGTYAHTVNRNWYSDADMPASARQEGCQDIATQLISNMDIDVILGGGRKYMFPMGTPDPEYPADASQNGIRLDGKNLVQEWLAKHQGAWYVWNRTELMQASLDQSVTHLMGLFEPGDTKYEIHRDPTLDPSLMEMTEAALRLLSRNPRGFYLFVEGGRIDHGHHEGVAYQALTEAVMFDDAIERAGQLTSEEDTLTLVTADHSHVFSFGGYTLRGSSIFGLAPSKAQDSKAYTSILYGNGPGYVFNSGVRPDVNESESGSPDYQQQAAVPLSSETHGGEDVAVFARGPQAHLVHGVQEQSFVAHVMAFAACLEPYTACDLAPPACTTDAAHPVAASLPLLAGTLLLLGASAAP
# bIAP inhibitor: intestinal alkaline phosphatase (bovine) inhibition; inhibition, % at 20 µM; 190,000 tested, under 10 active; AID 1019; purified bovine IAP, CDP-star luminescence, 30 min;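 active means over 50% inhibition of intestinal alkaline phosphatase at 20 µM in the single-dose screen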
#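 test system = bovine IAP enzyme | medium = DEA buffer 100 mM, pH 9.8, with MgCl2 1.0 mM, ZnCl2 0.02 mM | detection = luminescence | dosing = single compound dose of 20 µM, 2% DMSO final | incubation = 30 min reaction at room temperature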
# mIAP activ: increases mouse intestinal alkaline phosphatase activity | muIAP, CDP-Star luminescence, 30 min; active compounds read high; 1 = vehicle-only enzyme signal, 0 = enzyme-free wells | AID 2805 | activation factor at 10 µM | 0.24% of 330,000 active;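 active means activation factor of at least 2 at 20 µM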
#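 Assay system: mouse IAP enzyme; Reagent: CDP-Star chemiluminescent phosphatase substrate; Compound: DMSO-dissolved test compounds; Incubation: 30 min, room temperature; Technique: luminescence from enzymatic CDP-Star hydrolysis; Controls: DMSO-only wells and no-enzyme negative control.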
# hIAP activ: human IAP activation | P09923 | purified human IAP, CDP-Star luminescence, 30 min; active compounds read high; 1 = vehicle-only enzyme, 0 = enzyme-free background | activation factor at 10 µM | 0.16% of 330,000 active | AID 2524;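 active means activation factor of the enzyme at least 2-fold when tested at 20 µM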
# bIAP activator: increases bovine intestinal alkaline phosphatase activity; 0.17% of 200,000 active; activation factor at 20 µM; AID 1016; purified bovine IAP, CDP-star luminescence, 30 min; active compounds read high; fold of DMSO-control signal, blank-subtracted;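 active means activation factor of 2 or more at 20 µM, a signal rise over negative controls twice the positive control's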
# hIAP act confirm: human IAP activation confirmation. shares compounds with hIAP activ. purified IAP, CDP-Star luminescence, 30 min; active compounds read low. activation (%Activity, negative = activation), % at 8.3 µM. 10% of 880 active. AID 434926;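 active means at least twofold enzyme activation in any of six single-dose repeats, which the averaged readout prints as negative percent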
# A number is an active result; i = inactive; nt = no result shown.
SMILES,mIAP block,hIAP block,bIAP inhibitor,mIAP activ,hIAP activ,bIAP activator,hIAP act confirm
NS(=O)(=O)c1ccc(NC(=O)c2cc(-c3ccccc3O)n[nH]2)cc1,i,i,nt,i,2,nt,i
CCCN1C=CC(=CC=C(C#N)C#N)C=C1,i,i,nt,i,i,nt,nt
Cc1ccc(C(=O)Nc2ncn[nH]2)cc1,i,i,nt,i,2.1,nt,i
O=C(/C=C/c1ccco1)NCc1ccc(F)cc1,i,i,i,i,i,i,nt
Cc1ccc(NC(=O)CCC(=O)NNC(=S)Nc2ccc(F)cc2F)cc1C,i,i,nt,i,2.2,nt,i
C=CCN1C(=O)/C(=C\C=C2\N(C)c3ccccc3C2(C)C)SC1=S,i,45.6,i,i,i,i,-267.3
O=C(N/N=C/c1c(F)cccc1Cl)c1cc(C2CC2)[nH]n1,i,i,nt,i,2.05,nt,i
CCOc1ccc(CC(=O)NNC(=S)NCCc2ccccc2)cc1,i,i,i,i,2.05,i,i
CC(NC(=S)NC1CCCCC1)c1ccc(C(C)(C)C)cc1 (configuration not stated),i,i,nt,5.31,2.33,nt,i
CC(=O)NC(CC(C)C)C(=O)NC(CO)C(=O)NC(CCC(=O)O)C(=O)NC(C)C(=O)NC(CC(C)C)C(N)=O (configuration not stated),i,i,nt,i,i,nt,nt
COc1ccc(/C=N/NC(=O)c2cnccn2)cc1O,i,i,i,i,i,i,nt
O=C(Cc1ccccc1)NN1CCCCC1,i,i,nt,i,i,nt,nt
COc1ccccc1C1=NN(C2=NN=C(N)Cc3ncnn32)C(O)(C(F)(F)F)C1 (configuration not stated),i,i,i,i,2.8,i,i
COc1ccc(/C=C(/C(=O)c2ccc(Cl)cc2Cl)n2cncn2)cc1,i,i,i,i,i,i,nt
CN1CCc2c1nc1ccccc1c2N (tested in a mixture with another compound),i,38.5,nt,i,i,nt,i
CN(C(=O)Cn1cccc1C1=NC(c2ccccc2)CO1)c1ccccc1 (configuration not stated),i,38,i,i,i,i,i
COc1ccc(-c2nc(N)ncc2-c2ccccc2OC)c(O)c1,i,i,nt,i,i,nt,nt
O=C(NN1C(=O)/C(=C/c2ccc(O)cc2)SC1=S)c1cccc(O)c1,i,36.8,nt,i,i,nt,i
COc1cc(/C=C2\SC(=S)N(N3CCOCC3)C2=O)ccc1O,i,44,nt,i,i,nt,i
CCCCC(=O)NC(=S)Nc1ccccc1C(=O)Nc1ccccc1,i,i,i,i,i,i,nt
O=C(NCC1CCCO1)C(=O)N/N=C/c1cc(Cl)ccc1O (configuration not stated),i,i,nt,i,2,nt,i
O=C(COc1ccccc1F)Nc1ccccc1C(=O)NC1CC1,i,i,nt,i,i,nt,nt
Cc1nn(C)c(C(=O)NNC(=S)NCc2ccccc2)c1Cl,i,i,nt,i,2,nt,-141
O=c1oc(-c2ccc(O)c(O)c2)cc2cc(O)cc(O)c12,i,69.2,nt,i,i,nt,i
CCn1cc(CN2CCC(C(=O)Nc3cccc(-c4cccc(OC)c4)c3)CC2)cn1,i,i,nt,i,i,nt,nt
SMILES,mIAP block,hIAP block,bIAP inhibitor,mIAP activ,hIAP activ,bIAP activator,hIAP act confirm
O=C(NCc1ccco1)c1cccc2c1C(=O)c1ccc(/C=C/c3ccccc3)cc1S2(=O)=O,i,i,nt,i,i,nt,nt
CCOc1ccc(CC(=O)NNC(=S)NC2CCCCC2)cc1OCC,i,i,i,i,2.1,i,-80
CC(=O)NC(=S)NNC(=O)C(c1ccccc1)c1ccccc1,i,i,i,i,2.03,2,i
Cc1sc2nc(-c3ccccc3)oc(=O)c2c1C,i,i,i,i,i,i,nt
O=C1Nc2ccccc2/C1=N\N=C\c1ccc(O)c(O)c1,i,35,nt,i,i,nt,i
O=C1Nc2ccc(Br)cc2C12NNc1ccccc1O2 (configuration not stated),i,i,nt,i,5,i,i
CC1(C)OCC(COC(=O)Nc2cccnc2)([N+](=O)[O-])CO1,i,i,i,i,i,i,nt
COc1ccc(-c2cnnc(N/N=C/c3ccc(O)c(OC)c3)n2)cc1,i,i,i,i,i,i,nt
O=c1c2cc(O)c(O)cc2oc2cc(O)c(C3OC(CO)C(O)C(O)C3O)c(O)c12 (configuration not stated),i,82.3,nt,i,i,nt,-148.3
Cc1cc(C(=O)Nc2ccccc2Cl)c2ccccc2n1,i,38,nt,i,i,nt,i
COc1cccc(CN2CCC(n3nccc3NC(=O)CCCc3ccccc3)CC2)c1,i,i,nt,i,3.28,nt,i
O=S(=O)(Nc1ccc2c(c1)OCCO2)c1cccs1,i,i,i,i,i,i,nt
CSCCC(NC(=O)c1cccc(S(=O)(=O)N2CCOCC2)c1)C(=O)Nc1cccc(C)c1 (configuration not stated),i,i,nt,i,i,i,nt
O=S(=O)(c1ccccc1)N1CCCC1c1cccs1 (configuration not stated),i,53.0,nt,i,i,nt,-171.6
CC(C)c1ccc(C(=O)NCCCN(C)C)cc1,i,i,i,i,i,i,nt
CCc1ccc(OCC(=O)Nc2ncn[nH]2)cc1,i,i,i,i,2.06,i,i
CCc1ccc(NC(=O)C2CCCN(S(=O)(=O)c3ccc4c(c3)CC(C)N4C(C)=O)C2)cc1 (configuration not stated),i,i,nt,i,i,nt,nt
c1ccc(-n2ncc3c2ncn2cnnc32)cc1,i,82.5,nt,i,i,i,i
C=CCNC(=S)NNC(=O)c1ccc(OCCCC)cc1,i,i,i,i,2.08,i,i
COc1ccc(CCNC(=O)c2cc(-c3cc(C)cc(C)c3O)n[nH]2)cc1OC,i,i,nt,i,i,nt,nt
Cc1ccccc1N1CCN(C(=O)c2ccccc2NC(=O)/C=C\C(=O)O)CC1,i,37,i,i,i,i,i
Cc1csc2nc(O)c(C(=O)NC3CCCCC3C)c(=O)n12 (configuration not stated),i,i,nt,i,i,nt,nt
CCNC(=S)N1C2CCC1CC(NC(=O)Nc1ccc(C(=O)OCC)cc1)C2 (configuration not stated),i,i,i,i,i,i,nt
COc1ccc(N2CCN(c3ccc(N4C(=O)CC(C)C4=O)cc3[N+](=O)[O-])CC2)cc1 (configuration not stated),i,i,i,i,i,i,nt
Cc1ccc(C(=O)N2CCN(c3ccccc3F)CC2)cc1S(=O)(=O)N1CCOCC1,i,i,i,i,i,i,nt
NNC(=O)c1nc[nH]c1C(=O)Nc1ccccn1,i,i,i,i,2,i,i
CCOc1cccc(/C=C2\NC(=S)N(c3ccccc3)C2=O)c1O,i,i,nt,i,i,nt,nt
CC(=O)NC(=S)Nc1ccccc1C(=O)Nc1ccccc1,i,i,i,i,2.5,i,i
Cc1ccc(-n2c(-c3cccnc3)n[nH]c2=S)c(C)c1,i,i,i,i,3,i,i
